Reference: ChEMBL document CHEMBL4257536, “Pharmacophore-based tailoring of biphenyl amide derivatives as selective 5-hydroxytryptamine 2B receptor antagonists” (Medchemcomm, 2018)

What was measured:
[1] = target: T1, 5-hydroxytryptamine receptor 2B (Homo sapiens, UniProt P41595); experiment: Ratio of IC50 for antagonist activity at recombinant human 5-HT2B receptor in presence of human serum albumin to IC50 for antagonist activity at recombinant human 5-HT2B receptor in absence of human serum albumin
T1 sequence (P41595 whole entry): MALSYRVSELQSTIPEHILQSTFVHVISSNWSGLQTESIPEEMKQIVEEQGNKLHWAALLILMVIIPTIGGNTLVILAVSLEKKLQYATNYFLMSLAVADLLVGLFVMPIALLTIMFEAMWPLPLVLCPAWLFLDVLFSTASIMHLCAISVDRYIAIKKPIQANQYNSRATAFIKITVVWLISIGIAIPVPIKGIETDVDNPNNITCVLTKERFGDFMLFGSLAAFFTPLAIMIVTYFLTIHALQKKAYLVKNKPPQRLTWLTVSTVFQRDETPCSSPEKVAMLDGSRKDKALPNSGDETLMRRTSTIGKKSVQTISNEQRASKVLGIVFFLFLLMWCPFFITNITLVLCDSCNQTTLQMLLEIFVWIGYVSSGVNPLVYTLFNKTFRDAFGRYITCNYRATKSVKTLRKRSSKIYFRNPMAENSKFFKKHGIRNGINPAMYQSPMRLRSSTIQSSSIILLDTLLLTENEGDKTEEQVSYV
Method in brief: (§1)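 IC50 was measured in the CHO-K1/5-HT2B calcium-flux assay twice, once in buffer alone and once with 4% HSA added. The ratio compares the IC50 with HSA to the IC50 without it. Run in triplicate.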

[2] = target: T2, 5-hydroxytryptamine receptor 2C (Homo sapiens, UniProt P28335); experiment: Displacement of [3H]LSD from human 5HT2C receptor expressed in HEKT cell membranes after 1.5 hrs by liquid scintillation counting method
T2 sequence (P28335 whole entry): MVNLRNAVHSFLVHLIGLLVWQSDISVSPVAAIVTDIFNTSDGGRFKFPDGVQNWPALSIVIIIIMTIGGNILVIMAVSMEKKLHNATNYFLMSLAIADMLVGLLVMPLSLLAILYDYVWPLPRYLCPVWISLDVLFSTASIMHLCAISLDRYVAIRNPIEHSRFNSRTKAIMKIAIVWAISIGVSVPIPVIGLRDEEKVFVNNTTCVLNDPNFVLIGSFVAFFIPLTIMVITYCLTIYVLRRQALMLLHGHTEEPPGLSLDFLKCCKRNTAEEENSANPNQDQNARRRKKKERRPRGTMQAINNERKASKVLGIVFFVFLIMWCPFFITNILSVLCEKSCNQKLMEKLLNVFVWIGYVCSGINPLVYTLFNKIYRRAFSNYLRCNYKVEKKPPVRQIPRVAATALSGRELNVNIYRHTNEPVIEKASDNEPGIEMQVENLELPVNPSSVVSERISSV

[3] = target: T1, 5-hydroxytryptamine receptor 2B; experiment: (§2) Antagonist activity at recombinant human 5-HT2B receptor expressed in CHOK1 cells assessed as inhibition of serotonin-induced calcium flux at 1 to 10 uM preincubated for 60 mins at 37 degC followed by incubation at room temperature for 15 mins and subsequent addition of serotonin and measured for 100 secs by fluorescence assay relative to control; assay type: functional, cell-based
Method in brief: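 Calcium-flux functional assay in CHO-K1 cells stably expressing 5-HT2B. Compounds were screened at 10 μM and 1 μM, and the value is % inhibition of 5-HT2B activity. Run in triplicate.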

[4] = target: T1, 5-hydroxytryptamine receptor 2B; experiment: as §2, with “flux” for “flux at 1 to 10 uM”, “assay” for “assay relative to control”; assay type: functional, cell-based
Method in brief: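 5-HT2B antagonist IC50 came from a dose-response curve in a calcium-flux assay in the CHO-K1/5-HT2B cell line. Run in triplicate.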

[5] = target: T3, 5-hydroxytryptamine receptor 1A (Homo sapiens, UniProt P08908); experiment: Displacement of [3H]8-OH-DPAT from human 5HT1A receptor expressed in CHO cell membranes after 1.5 hrs by liquid scintillation counting method
T3 sequence (P08908 whole entry): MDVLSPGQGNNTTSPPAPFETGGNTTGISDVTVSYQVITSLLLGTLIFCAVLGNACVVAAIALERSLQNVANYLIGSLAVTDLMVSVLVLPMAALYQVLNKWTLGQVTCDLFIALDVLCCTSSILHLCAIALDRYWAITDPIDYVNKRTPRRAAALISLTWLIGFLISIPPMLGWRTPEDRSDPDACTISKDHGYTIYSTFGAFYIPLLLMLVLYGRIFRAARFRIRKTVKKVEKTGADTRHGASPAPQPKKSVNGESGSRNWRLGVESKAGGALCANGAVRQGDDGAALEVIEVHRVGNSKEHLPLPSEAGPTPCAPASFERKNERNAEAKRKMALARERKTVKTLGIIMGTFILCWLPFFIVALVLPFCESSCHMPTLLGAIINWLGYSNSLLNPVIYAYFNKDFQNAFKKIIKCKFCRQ
Method in brief: (§3)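 Ki determination by radioligand displacement in triplicate. Reference radioligands: [3H]5-HT for 5-HT1E, [3H]8-OH-DPAT for 5-HT1A, [3H]GR127543 for 5-HT1B, [3H]LY278584 for 5-HT3.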

[6] = target: 5-hydroxytryptamine receptor 1B (Homo sapiens, UniProt P28222); experiment: Displacement of [3H]GR127543 from human 5HT1B receptor expressed in HEK cell membranes after 1.5 hrs by liquid scintillation counting method; method in brief: as §3
Chain of 5-hydroxytryptamine receptor 1B (P28222 whole entry): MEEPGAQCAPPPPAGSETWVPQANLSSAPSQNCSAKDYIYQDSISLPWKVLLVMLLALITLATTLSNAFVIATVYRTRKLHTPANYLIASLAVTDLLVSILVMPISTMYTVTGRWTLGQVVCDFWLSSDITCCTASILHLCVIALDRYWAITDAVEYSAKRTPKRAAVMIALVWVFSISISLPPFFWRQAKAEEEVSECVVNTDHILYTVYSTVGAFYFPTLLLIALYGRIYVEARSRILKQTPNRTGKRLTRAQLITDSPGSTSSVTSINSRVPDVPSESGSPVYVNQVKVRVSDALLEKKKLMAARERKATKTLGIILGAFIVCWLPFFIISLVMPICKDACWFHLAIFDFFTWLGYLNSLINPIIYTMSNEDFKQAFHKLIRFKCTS

[7] = target: 5-hydroxytryptamine receptor 1E (Homo sapiens, UniProt P28566); experiment: Displacement of [3H]5-HT from human 5HT1E receptor expressed in HEKT cell membranes after 1.5 hrs by liquid scintillation counting method; method in brief: as §3
Chain of 5-hydroxytryptamine receptor 1E (P28566 whole entry): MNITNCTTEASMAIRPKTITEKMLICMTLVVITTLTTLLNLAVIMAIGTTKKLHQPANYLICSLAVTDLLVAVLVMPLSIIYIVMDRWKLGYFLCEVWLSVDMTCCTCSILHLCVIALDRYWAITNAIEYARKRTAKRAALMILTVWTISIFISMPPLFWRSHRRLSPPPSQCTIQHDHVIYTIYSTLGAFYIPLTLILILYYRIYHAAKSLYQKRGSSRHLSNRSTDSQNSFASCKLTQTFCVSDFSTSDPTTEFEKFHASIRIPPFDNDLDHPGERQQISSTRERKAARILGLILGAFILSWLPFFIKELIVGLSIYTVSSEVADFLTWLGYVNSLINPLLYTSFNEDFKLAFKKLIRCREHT

[8] = target: 5-hydroxytryptamine receptor 2A (Homo sapiens, UniProt P28223); experiment: Displacement of [3H]ketanserin from human 5HT2A receptor expressed in HEKT cell membranes after 1.5 hrs by liquid scintillation counting method; assay type: cell-based
Chain of 5-hydroxytryptamine receptor 2A (P28223 whole entry): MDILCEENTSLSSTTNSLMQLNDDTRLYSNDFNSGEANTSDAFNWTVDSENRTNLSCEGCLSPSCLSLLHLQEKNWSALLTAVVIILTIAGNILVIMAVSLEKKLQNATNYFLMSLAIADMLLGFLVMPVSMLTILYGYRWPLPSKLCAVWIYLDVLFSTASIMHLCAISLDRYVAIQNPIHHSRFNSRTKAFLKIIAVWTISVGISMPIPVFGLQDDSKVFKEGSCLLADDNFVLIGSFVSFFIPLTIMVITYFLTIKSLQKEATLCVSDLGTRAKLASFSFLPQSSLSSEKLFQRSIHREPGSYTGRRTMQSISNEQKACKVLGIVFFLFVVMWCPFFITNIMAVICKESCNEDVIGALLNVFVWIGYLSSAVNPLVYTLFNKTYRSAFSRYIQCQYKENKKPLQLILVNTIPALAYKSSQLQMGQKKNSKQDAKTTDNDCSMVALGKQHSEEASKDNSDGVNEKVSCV

[9] = target: T1, 5-hydroxytryptamine receptor 2B; experiment: Displacement of [3H]LSD from human 5HT2B receptor expressed in HEK cells membranes after 1.5 hrs by liquid scintillation counting method; assay type: cell membranes
[10] = target: T4, 5-hydroxytryptamine receptor 3A (Homo sapiens, UniProt P46098); experiment: Displacement of [3H]LY278584 from human 5HT3 receptor expressed in HEKT cell membranes after 1.5 hrs by liquid scintillation counting method
T4 sequence (P46098 whole entry): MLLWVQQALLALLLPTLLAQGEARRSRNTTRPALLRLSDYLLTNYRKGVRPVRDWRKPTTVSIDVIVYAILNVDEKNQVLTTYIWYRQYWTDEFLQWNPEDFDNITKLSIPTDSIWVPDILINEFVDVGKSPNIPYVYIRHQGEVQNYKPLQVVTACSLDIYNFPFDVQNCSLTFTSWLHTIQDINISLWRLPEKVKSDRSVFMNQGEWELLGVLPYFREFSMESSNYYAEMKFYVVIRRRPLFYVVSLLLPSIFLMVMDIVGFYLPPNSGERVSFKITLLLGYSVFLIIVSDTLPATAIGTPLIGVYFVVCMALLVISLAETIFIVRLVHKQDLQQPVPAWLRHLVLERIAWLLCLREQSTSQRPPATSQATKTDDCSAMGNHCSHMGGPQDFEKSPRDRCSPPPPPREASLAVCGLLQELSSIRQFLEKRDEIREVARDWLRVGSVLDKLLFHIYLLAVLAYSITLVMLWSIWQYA

[11] = target: T1, 5-hydroxytryptamine receptor 2B; experiment: as §2, with “flux” for “flux at 1 to 10 uM”, “secs in presence of human serum albumin” for “secs”, “assay” for “assay relative to control”; assay type: functional, cell-based; method in brief: as §1
[12] = Half life of compound in fasted state simulated gastric fluid at pH 1.6; assay type: ADME
[13] = Half life of compound in fasted state simulated intestinal fluid at pH 6.5; assay type: ADME
[14] = Metabolic stability in human plasma assessed as compound remaining measured after 120 mins; assay type: ADME, cell-free; conditions: read-out: Stability
[15] = Apparent permeability across apical side to basolateral side in human Caco2 cells; assay type: ADME, cell-based; conditions: Caco-2
[16] = Apparent permeability across basolateral side to apical side in human Caco2 cells; assay type: ADME, cell-based; conditions: Caco-2
[17] = Half life in rat liver microsomes; assay type: ADME, microsome
HepG2 = experiment: Cytotoxicity against human HepG2 cells by MTT assay; assay type: cell-based
Homo sapiens = organism: Homo sapiens; experiment: Selectivity ratio of Ki for human 5HT1B receptor to Ki for human 5HT2B receptor
Method in brief: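 Ki values from radioligand displacement run in triplicate, using [3H]GR127543 for 5-HT1B and [3H]LSD for 5-HT2B. The ratio compares the 5-HT1B Ki to the 5-HT2B Ki.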

SMILES	Ratio IC50 [1]	Ki [2] [nM]	Ki [5] [µM]	Ki [6] [µM]	Ki [7] [µM]	Ki [8] [µM]	Ki [9] [nM]	Ki [10] [µM]	further results
Cc1cc2c(cc1Cl)N(C(=O)Nc1ccnc3ccccc13)CC2	50								
Cc1nc2sccn2c(=O)c1CCN1CCC(=C(c2ccc(F)cc2)c2ccc(F)cc2)CC1 [RITANSERIN]		1.9							
O=C(NCCc1c[nH]c2ccccc12)C1CCN(C(=O)c2ccc(-c3ccccc3)cc2)CC1		473	0.603	3.41	> 10	2.46	4.5	> 10	inhibition [3]: > 95%; IC50 [4]: 14.1 nM; IC50 [11]: 18.7 nM; half-life [12]: 259 min; half-life [13]: > 500 min; remaining at 2 h [14]: 97.4%; Papp A→B [15]: 16.3 ×10⁻⁶ cm/s; Papp B→A [16]: 32.8 ×10⁻⁶ cm/s; half-life [17]: 179 min; IC50 (HepG2): > 50 µM
O=C(c1ccc(-c2ccccc2)cc1)N1CCC(c2nc3ccccc3[nH]2)CC1	500								
O=C(NCc1ccccc1)C1CCN(C(=O)c2ccc(-c3ccccc3)cc2)CC1		986	9.39	8.59	> 10	6.79	569	> 10	Ratio Ki (Homo sapiens): 15
O=C(NCCc1c[nH]c2ccccc12)C1CCN(C(=O)c2ccccc2)CC1		749	5.4	7.6	> 10	5.69	79.3	> 10	
CC(C)c1cc(-c2ccc(F)c3ccccc23)nc(N)n1	27								
